This is an account of results in ChEMBL document CHEMBL2203205 (Eur J Med Chem, 2012).

The target in data set [1] is T1, Alpha-2A adrenergic receptor (Homo sapiens, UniProt P08913).
T1 sequence (P08913 whole entry): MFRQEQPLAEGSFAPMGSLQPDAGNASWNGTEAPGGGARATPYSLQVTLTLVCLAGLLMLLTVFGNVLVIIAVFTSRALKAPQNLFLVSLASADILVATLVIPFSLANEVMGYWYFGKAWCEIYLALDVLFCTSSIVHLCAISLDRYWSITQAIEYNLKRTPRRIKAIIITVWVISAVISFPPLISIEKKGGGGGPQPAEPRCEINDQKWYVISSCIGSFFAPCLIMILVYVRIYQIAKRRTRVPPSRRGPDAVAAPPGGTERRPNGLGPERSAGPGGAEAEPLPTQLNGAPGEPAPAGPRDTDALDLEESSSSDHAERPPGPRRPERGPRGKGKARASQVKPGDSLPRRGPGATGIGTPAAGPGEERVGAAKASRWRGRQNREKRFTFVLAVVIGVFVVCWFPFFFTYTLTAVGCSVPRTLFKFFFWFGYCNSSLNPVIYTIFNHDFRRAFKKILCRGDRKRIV
As to the kind of experiment: Inhibition of alpha2A adrenergic receptor. In outline:
(§1)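 Radioligand competition binding, run first as a single-concentration broad screen at […], then as concentration-response for follow-up targets, with the reference compound tested in parallel. Specific binding is total minus binding in excess unlabelled ligand, expressed as % of control specific binding. IC50 and Hill coefficient come from non-linear Hill-equation regression of competition curves built from mean replicate values.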

The target of data set [2] is T2, Alpha-1D adrenergic receptor (Homo sapiens, UniProt P25100).
T2 sequence (P25100 whole entry): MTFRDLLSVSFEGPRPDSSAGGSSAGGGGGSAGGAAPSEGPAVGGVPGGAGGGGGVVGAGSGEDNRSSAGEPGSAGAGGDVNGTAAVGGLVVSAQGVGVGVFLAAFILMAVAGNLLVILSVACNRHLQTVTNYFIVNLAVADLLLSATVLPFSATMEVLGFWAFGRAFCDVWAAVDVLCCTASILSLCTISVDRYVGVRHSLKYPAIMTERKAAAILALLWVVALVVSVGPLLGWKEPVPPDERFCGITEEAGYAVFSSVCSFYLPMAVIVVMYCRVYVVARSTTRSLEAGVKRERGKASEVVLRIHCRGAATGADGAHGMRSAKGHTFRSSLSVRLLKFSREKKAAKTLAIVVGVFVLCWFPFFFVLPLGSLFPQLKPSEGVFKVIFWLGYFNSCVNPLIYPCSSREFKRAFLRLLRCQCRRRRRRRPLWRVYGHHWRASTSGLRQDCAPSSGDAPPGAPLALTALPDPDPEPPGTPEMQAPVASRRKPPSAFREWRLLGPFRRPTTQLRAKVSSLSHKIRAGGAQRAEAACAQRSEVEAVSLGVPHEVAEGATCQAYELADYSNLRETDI
As to the kind of experiment: Inhibition of alpha1D adrenergic receptor. In outline: as §1

The target in data set [3] is Voltage-gated inwardly rectifying potassium channel KCNH2 (Homo sapiens, UniProt Q12809). Nature of the data set: Inhibition of human recombinant ERG expressed in HEK293 cells up to 100 uM after 5 to 10 mins by conventional whole-cell patch clamp assay. It is filed as cell-based. The procedure, abridged: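 Conventional whole-cell patch clamp on HEK-293 cells stably expressing hERG, cultured 1–7 days in DMEM/GlutaMax-1 + 10% FBS on collagen-coated dishes. Holding potential was −80 mV. Compound was superfused 5–10 min per concentration at rt (22–24 °C). Tail current amplitude was measured before and after superfusion. IC50 came from a logistic fit of the concentration-response.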
Voltage-gated inwardly rectifying potassium channel KCNH2, sequence (Q12809 whole entry, the tested form may be a part): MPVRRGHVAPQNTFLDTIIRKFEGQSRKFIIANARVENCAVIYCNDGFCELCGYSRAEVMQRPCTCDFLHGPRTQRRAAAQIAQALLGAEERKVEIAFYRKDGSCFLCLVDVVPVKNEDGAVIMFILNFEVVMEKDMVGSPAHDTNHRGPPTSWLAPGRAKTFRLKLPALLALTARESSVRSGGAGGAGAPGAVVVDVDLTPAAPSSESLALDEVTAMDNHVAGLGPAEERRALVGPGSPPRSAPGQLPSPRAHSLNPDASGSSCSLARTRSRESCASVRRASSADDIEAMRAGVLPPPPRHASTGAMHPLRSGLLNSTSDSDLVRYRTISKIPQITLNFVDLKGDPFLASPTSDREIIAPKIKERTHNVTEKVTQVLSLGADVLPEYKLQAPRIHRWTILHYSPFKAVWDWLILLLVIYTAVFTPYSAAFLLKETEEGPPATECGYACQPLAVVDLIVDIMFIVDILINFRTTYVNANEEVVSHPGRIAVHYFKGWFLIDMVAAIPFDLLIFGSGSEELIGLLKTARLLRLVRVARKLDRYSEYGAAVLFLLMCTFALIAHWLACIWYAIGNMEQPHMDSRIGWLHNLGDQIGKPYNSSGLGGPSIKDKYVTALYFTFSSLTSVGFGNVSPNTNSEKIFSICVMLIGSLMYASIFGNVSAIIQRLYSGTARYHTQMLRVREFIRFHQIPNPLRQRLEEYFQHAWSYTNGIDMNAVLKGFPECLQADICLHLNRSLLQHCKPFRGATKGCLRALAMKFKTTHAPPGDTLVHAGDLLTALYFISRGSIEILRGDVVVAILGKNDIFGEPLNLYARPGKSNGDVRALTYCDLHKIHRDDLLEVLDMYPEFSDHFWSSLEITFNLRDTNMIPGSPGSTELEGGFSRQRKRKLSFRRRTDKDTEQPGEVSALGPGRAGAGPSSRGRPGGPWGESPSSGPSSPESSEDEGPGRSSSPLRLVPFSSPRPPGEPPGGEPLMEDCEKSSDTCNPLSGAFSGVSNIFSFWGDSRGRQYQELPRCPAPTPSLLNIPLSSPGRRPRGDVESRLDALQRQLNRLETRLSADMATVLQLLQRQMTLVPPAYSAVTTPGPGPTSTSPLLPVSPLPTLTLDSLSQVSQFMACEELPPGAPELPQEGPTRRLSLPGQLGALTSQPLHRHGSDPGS
(In general: The patch-clamp technique gives a direct electrical read-out from membranes.)

Data set [4] has as its target T3, Muscarinic acetylcholine receptor M1 (Homo sapiens, UniProt P11229).
T3 sequence (P11229 whole entry): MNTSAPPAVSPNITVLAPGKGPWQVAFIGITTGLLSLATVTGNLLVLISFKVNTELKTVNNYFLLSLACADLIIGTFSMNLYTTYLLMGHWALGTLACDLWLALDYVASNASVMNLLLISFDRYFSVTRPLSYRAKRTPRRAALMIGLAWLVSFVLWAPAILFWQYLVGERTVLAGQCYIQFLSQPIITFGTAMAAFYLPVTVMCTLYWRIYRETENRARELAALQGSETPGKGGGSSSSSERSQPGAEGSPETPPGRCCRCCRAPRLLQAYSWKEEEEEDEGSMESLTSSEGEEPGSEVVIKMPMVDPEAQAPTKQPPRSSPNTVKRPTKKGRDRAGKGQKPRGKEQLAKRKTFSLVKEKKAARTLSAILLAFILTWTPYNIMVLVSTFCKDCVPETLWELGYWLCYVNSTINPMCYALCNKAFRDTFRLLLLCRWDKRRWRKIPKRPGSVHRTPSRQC
As to the kind of experiment: Inhibition of muscarinic M1 receptor. In outline:
as §1

The target of data set [5] is T4, Muscarinic acetylcholine receptor M2 (Homo sapiens, UniProt P08172).
T4 sequence (P08172 whole entry): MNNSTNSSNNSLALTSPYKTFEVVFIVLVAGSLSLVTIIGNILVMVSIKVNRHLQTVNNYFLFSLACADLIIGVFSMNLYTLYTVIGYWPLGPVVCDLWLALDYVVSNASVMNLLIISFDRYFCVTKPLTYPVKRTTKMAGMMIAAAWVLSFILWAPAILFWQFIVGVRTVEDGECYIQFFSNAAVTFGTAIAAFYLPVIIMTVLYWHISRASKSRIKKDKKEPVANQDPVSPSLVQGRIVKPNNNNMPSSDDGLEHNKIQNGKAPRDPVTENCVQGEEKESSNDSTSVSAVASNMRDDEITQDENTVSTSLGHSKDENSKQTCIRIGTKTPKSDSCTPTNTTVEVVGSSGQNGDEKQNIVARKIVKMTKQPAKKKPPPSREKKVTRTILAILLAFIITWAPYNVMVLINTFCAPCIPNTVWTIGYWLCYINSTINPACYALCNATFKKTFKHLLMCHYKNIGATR
Nature of the data set: Inhibition of muscarinic M2 receptor. The procedure, abridged:
as §1

A short description of data set [6]: Oral bioavailability in Sprague-Dawley rat at 10 mg/kg. It is filed as ADME, organism-based. To be noted: in vivo. The procedure, abridged: (§2)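 Male Sprague-Dawley rats dosed intravenously (3 mg/kg) and orally (10 mg/kg). PK parameters came from non-compartmental analysis of plasma concentration vs time curves.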
Data set [7] can be described thus: Volume of distribution at steady state in Sprague-Dawley rat at 3 mg/kg, iv. The class given is ADME, organism-based. The arrangement: dose 3 mg/kg, route intravenous. The settings on record: in vivo, read-out: Vdss. The procedure, abridged:
as §2

Data set [8] is described as follows: AUC in Sprague-Dawley rat at 3 mg/kg, iv. It is filed as ADME, organism-based. On the set-up: dose 3 mg/kg, route intravenous. To be noted: plasma. The procedure, abridged: as §2

As a reminder, the IC50 is the midpoint of a concentration-inhibition curve. Low values mean higher potency, high ones lower potency. One may read the bioavailability as the share of a dose that reaches the circulation, judged against a reference dose that is usually intravenous. Read a low bioavailability as poor availability. A word on the AUC: it is concentration integrated over time. Read a low AUC as less exposure. `N=C(Nc1ccc2c(c1)CCN2C1CCNCC1)c1cccs1`: the half-inhibitory concentration (IC50) is 24 µM in data set [1], 2200 nM in data set [2], 8.6 µM in data set [4] and 3.6 µM in data set [5]. In addition, the “inhibition (INH)” value in data set [3] was “Not Active”. Also, the bioavailability in data set [6] worked out at 91%. In data set [7], the Vd amounted to 330 L/kg. Also, in data set [8], the AUC came out at 95.2 ng·h/mL.
